What was measured:
Histamine H3 receptor [1] = molecular target: Histamine H3 receptor (Rattus norvegicus, UniProt Q9QYN8); experiment: Displacement of [3H]N-alpha-methylhistamine from rat histamine H3 receptor expressed in CHO cells; type: cell-based
[2] = Oral bioavailability in rat; type: ADME, organism-based; settings: in vivo
Method in brief: (§1)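 Rat PK study, dosed 1 mg/kg iv plus 10 or 5 mg/kg po. iv vehicle 3% DMSO, 30% solutol, 67% phosphate buffered saline; oral vehicle 50% Tween 80, 40% propylene carbonate, 10% propylene glycol.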

Histamine H3 receptor [3] = molecular target: Histamine H3 receptor (Homo sapiens, UniProt Q9Y5N1); experiment: Displacement of [3H]N-alpha-methylhistamine from human histamine H3 receptor expressed in CHO cells; type: cell-based
[4] = Half life in human liver microsomes; type: ADME, Microsome
Method in brief: (§2)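 Stability in liver microsomes from rat, dog or human; half-life (min) determined.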

[5] = Half life in rat liver microsomes; type: ADME, Microsome; method in brief: as §2
[6] = Half life in dog liver microsomes; type: ADME, Canis lupus familiaris, Microsome; method in brief: as §2
[7] = Inhibition of cytochrome P450; type: ADME
Method in brief: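 CYP inhibition assessed against 5 CYP isoforms; IC50 determined.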

[8] = Cmax in po dosed rat; type: ADME, organism-based; set-up: route oral; settings: in vivo
[9] = AUC in po dosed rat; type: ADME, organism-based; settings: plasma
Rattus norvegicus [10] = experiment: Cmax in po dosed rat assessed as 5-[4-(1-cyclobutyl-piperidin-4-yloxy)-phenyl]-6-methyl-2H-pyridazin-3-one level; type: ADME, organism-based; set-up: route oral; settings: in vivo
Rattus norvegicus [11] = experiment: AUC in po dosed rat assessed as 5-[4-(1-cyclobutyl-piperidin-4-yloxy)-phenyl]-6-methyl-2H-pyridazin-3-one level; type: ADME, organism-based, Plasma; settings: in vivo
[12] = Volume of distribution in rat at 1 mg/kg, iv; type: ADME, organism-based; set-up: dose 1 mg/kg, route intravenous; settings: in vivo; method in brief: as §1
[13] = Cmax in rat at 10 mg/kg, po; type: ADME, organism-based; set-up: dose 10 mg/kg, route oral; settings: in vivo; method in brief: as §1
[14] = Tmax in rat at 10 mg/kg, po; type: ADME, organism-based; set-up: dose 10 mg/kg, route oral; settings: in vivo; method in brief: as §1
[15] = AUC in rat at 10 mg/kg, po; type: ADME, organism-based; set-up: dose 10 mg/kg, route oral; settings: plasma; method in brief: as §1
[16] = Ratio of drug level in brain to plasma in rat at 10 mg/kg, ip after 6 hrs; type: ADME, organism-based; set-up: dose 10 mg/kg, route intraperitoneal; settings: read-out: BPR
Method in brief: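 Brain and plasma levels measured in rat 6 h after a 10 mg/kg ip dose; value is brain/plasma ratio.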

[17] = Half life in rat at 1 mg/kg, iv; type: ADME, organism-based; set-up: dose 1 mg/kg, route intravenous; settings: in vivo; method in brief: as §1
[18] = Clearance in rat at 1 mg/kg, iv; type: ADME, organism-based; set-up: dose 1 mg/kg, route intravenous; settings: in vivo; method in brief: as §1
[19] = Cmax in rat at 5 mg/kg, po; type: ADME, organism-based; set-up: dose 5 mg/kg, route oral; settings: in vivo; method in brief: as §1
[20] = Tmax in rat at 5 mg/kg, po; type: ADME, organism-based; set-up: dose 5 mg/kg, route oral; settings: in vivo; method in brief: as §1
[21] = Oral bioavailability in rat at 5 mg/kg; type: ADME, organism-based; settings: in vivo; method in brief: as §1
[22] = AUC in rat at 5 mg/kg, po; type: ADME, organism-based; set-up: dose 5 mg/kg, route oral; settings: plasma; method in brief: as §1
[23] = molecular target: Voltage-gated inwardly rectifying potassium channel KCNH2 (Homo sapiens, UniProt Q12809); experiment: Inhibition of human ERG by patch clamp assay
Voltage-gated inwardly rectifying potassium channel KCNH2, sequence (Q12809 whole entry): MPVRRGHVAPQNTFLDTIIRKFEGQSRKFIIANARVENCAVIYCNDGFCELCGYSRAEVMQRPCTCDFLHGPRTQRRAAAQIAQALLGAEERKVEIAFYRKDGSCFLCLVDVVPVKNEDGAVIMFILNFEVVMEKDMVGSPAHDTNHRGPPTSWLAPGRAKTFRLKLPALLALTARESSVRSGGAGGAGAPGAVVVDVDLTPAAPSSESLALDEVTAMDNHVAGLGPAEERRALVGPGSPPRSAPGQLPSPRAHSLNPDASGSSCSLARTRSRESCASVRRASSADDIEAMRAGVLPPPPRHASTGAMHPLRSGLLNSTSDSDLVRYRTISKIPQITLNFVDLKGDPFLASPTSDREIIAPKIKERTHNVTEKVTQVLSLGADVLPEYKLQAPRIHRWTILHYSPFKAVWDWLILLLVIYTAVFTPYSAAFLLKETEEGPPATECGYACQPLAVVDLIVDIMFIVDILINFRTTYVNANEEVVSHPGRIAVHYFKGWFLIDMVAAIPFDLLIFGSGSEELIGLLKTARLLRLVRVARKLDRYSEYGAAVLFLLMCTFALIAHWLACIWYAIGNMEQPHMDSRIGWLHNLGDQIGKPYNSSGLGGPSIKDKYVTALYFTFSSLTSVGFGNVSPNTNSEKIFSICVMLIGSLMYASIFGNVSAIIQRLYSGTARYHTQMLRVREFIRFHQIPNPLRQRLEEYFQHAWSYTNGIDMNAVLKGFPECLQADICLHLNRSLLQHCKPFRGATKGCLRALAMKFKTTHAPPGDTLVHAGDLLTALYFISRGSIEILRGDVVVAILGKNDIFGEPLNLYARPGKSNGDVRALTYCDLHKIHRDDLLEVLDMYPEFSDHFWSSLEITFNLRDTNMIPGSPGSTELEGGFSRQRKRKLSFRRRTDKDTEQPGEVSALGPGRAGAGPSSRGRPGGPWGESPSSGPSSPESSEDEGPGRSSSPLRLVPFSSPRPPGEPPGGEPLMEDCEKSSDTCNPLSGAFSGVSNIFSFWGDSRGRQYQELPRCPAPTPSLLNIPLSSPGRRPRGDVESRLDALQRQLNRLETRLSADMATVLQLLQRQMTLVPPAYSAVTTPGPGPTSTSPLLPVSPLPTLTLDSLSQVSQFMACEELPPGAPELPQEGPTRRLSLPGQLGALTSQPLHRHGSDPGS

Histamine H3 receptor (Homo sapiens, UniProt Q9Y5N1), sequence (Q9Y5N1 whole entry): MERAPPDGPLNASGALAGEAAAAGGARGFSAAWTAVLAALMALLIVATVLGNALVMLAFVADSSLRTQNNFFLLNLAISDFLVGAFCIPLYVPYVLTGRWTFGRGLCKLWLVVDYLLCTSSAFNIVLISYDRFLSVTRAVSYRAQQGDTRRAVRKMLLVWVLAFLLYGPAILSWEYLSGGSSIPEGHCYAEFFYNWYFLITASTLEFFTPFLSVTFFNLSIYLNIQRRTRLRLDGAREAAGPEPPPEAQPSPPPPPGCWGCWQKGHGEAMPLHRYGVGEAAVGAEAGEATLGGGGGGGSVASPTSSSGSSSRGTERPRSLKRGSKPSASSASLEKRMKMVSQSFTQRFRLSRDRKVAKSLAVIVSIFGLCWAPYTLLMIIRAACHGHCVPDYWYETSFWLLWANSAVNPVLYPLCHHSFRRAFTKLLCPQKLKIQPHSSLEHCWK
Histamine H3 receptor (Rattus norvegicus, UniProt Q9QYN8), sequence (Q9QYN8 whole entry): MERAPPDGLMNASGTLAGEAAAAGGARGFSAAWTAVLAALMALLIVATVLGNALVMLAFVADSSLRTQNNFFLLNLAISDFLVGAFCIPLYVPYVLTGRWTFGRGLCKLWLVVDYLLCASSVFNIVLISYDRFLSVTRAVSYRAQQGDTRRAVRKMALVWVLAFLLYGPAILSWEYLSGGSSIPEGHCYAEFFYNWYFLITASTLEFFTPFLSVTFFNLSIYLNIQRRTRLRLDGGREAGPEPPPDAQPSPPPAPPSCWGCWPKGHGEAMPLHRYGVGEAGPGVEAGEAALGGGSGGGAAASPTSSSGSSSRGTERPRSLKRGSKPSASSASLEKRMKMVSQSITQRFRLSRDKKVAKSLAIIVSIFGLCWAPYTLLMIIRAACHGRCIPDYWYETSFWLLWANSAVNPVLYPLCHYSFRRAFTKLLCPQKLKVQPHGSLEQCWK

| Ki (Histamine H3 receptor [1]) [nM] | bioavailability [2] [%] | Ki (Histamine H3 receptor [3]) [nM] | half-life [4] [min] | half-life [5] [min] | half-life [6] [min] | IC50 [7] [nM] | Cmax [8] [ng/mL] | AUC [9] [ng·h/mL] | Cmax (Rattus norvegicus [10]) [ng/mL] | AUC (Rattus norvegicus [11]) [ng·h/mL] | Vd [12] [L/kg] | Kp at 6 h [16] | SMILES | other results |
| --- | --- | --- | --- | --- | --- | --- | --- | --- | --- | --- | --- | --- | --- | --- |
| 13 | 6 | 15 | > 40 | > 40 | > 40 | > 30000 | 73 | 370 | 34 | 152 |  |  | CC1=NNC(=O)CC1c1ccc(OC2CCN(C3CCC3)CC2)cc1 (stereo not drawn) |  |
| 8 | 19 | 4 | > 40 | > 40 | > 40 | > 30000 | 107 | 337 | 68 | 320 |  |  | Cc1nn(C)c(=O)cc1-c1ccc(OC2CCN(C3CCC3)CC2)cc1 |  |

More lines, now with the values behind:

| SMILES | Ki (Histamine H3 receptor [1]) [nM] | bioavailability [2] [%] | Ki (Histamine H3 receptor [3]) [nM] | half-life [4] [min] | half-life [5] [min] | half-life [6] [min] | IC50 [7] [nM] | Cmax [8] [ng/mL] | AUC [9] [ng·h/mL] | Cmax (Rattus norvegicus [10]) [ng/mL] | AUC (Rattus norvegicus [11]) [ng·h/mL] | Vd [12] [L/kg] | Kp at 6 h [16] | other results |
| --- | --- | --- | --- | --- | --- | --- | --- | --- | --- | --- | --- | --- | --- | --- |
| C[C@@H]1CCCN1CCCOc1ccc(-c2cn[nH]c(=O)c2)cc1 | 8.5 |  | 2.8 |  |  |  |  |  |  |  |  | 0.8 | 1.8 | Cmax [13]: 446 ng/mL; Tmax [14]: 120 min; AUC [15]: 4210 ng·h/mL |
| Cc1cccc(-n2nc(C)c(-c3ccc(OC4CCN(C5CCC5)CC4)cc3)cc2=O)n1 | 10 |  | 4 |  |  |  | > 30000 |  |  |  |  | 1.7 | 1.6 | half-life [17]: 66 min; clearance [18]: 16 mL/min/kg; Cmax [19]: 332 ng/mL; Tmax [20]: 120 min; bioavailability [21]: 20%; AUC [22]: 1270 ng·h/mL; IC50 [23]: > 30000 nM |
| Cc1nn(-c2ccsc2)c(=O)cc1-c1ccc(OC2CCN(C3CCC3)CC2)cc1 | 8 |  | 3 |  |  |  |  |  |  |  |  |  |  |  |
